From ChEMBL document CHEMBL1122662, “3-Hydroxy-alpha-methyltyrosine progenitors: synthesis and evaluation of some (2-oxo-1,3-dioxol-4-yl)methyl esters” (J Med Chem, 1984)

Key:
Rattus norvegicus [1] = test: Antihypertensive activity was evaluated in SH rats by measuring initial mean arterial pressure at 0.12 mM/kg dose administered perorally; equivalent to 25 mg/kg of methyldopa; format: functional, Artery; settings: route oral
In short: (§1)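 Unanesthetized male Wistar-Okamoto spontaneously hypertensive rats (290-350 g, 16-24 weeks), six per group, dosed orally at 0.12, 0.24 or 0.47 mmol/kg, equal to 25, 50 or 100 mg/kg methyldopa; doses based on base weight. Arterial pressure recorded continuously by transducer, mean pressure printed every 1/2 h. Initial pressure and maximum fall recorded, mean ± SE.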

Rattus norvegicus [2] = test: Antihypertensive activity was evaluated in SH rats by measuring max reduction in mean arterial pressure at 0.24 mM/kg dose administered perorally; equivalent to 50 mg/kg of methyldopa; format: functional, Artery; settings: route oral; in short: as §1
Rattus norvegicus [3] = test: Antihypertensive activity was evaluated in SH rats by measuring initial mean arterial pressure at 0.47 mM/kg dose administered perorally; equivalent to 100 mg/kg of methyldopa; format: functional, Artery; settings: route oral; in short: as §1
Rattus norvegicus [4] = test: Antihypertensive activity was evaluated in SH rats by measuring imax reduction in mean arterial pressure at 0.12 mM/kg dose administered perorally; equivalent to 25 mg/kg of methyldopa; format: functional, Artery; settings: route oral; in short: as §1
Rattus norvegicus [5] = test: Antihypertensive activity was evaluated in SH rats by measuring max reduction in mean arterial pressure at 0.47 mM/kg dose administered perorally; equivalent to 100 mg/kg of methyldopa; format: functional, Artery; settings: route oral; in short: as §1
Rattus norvegicus [6] = test: Antihypertensive activity was evaluated in SH rats by measuring initial mean arterial pressure at 0.24 mM/kg dose administered perorally; equivalent to 50 mg/kg of methyldopa; format: functional, Artery; settings: route oral; in short: as §1
[7] = Compound was evaluated for its bioavailability after oral administration (200 mg) to Beagle dogs; format: ADME, organism-based, Canis lupus familiaris; settings: dog, in vivo
In short: (§2)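 Randomized cross-over in four male beagles fasted overnight and 6 h postdose, water ad libitum. Single oral doses equal to 200 mg methyldopa; 100 mg methyldopa iv as reference. Jugular blood through 10 h. Plasma deproteinized with HClO4, internal standard ethyldopa, analyzed by C-18 HPLC with amperometric detection. AUC by trapezoids plus terminal extrapolation. Systemic availability relative to iv by Kwan-Till, constant nonrenal clearance; mean ± SD.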

[8] = Compound was evaluated for its renal clearance after oral administration (200 mg) to Beagle dogs; format: ADME, organism-based, Canis lupus familiaris; settings: dog, in vivo, read-out: Renal clearance
In short: (§3)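 Four male beagles in cross-over, single oral doses equal to 200 mg methyldopa, 100 mg iv reference. Voided urine collected through 48 h, heated with HClO4 (99 °C, 15 min) to hydrolyze conjugates, methyldopa measured by HPLC-amperometry. Urinary recovery as % dose; renal clearance as total urinary recovery divided by plasma AUC; mean ± SD.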

[9] = Compound was evaluated for its urinary recovery after oral administration (200 mg) to Beagle dogs; format: ADME, organism-based, Canis lupus familiaris; settings: dog, urine, read-out: Activity; in short: as §3
[10] = Systemic availability with respect to methyldopa was determined; format: ADME; in short: as §2
[11] = Compound was evaluated for its bioavailability after intravenous administration (100 mg) to Beagle dogs
Rattus norvegicus [12] = test: Antihypertensive activity was evaluated in SH rats by measuring imax reduction in mean arterial pressure at 0.24 mM/kg dose administered perorally; equivalent to 50 mg/kg of methyldopa; format: functional, Artery; settings: route oral; in short: as §1
[13] = Compound was evaluated for its urinary recovery after intravenous administration (100 mg) to Beagle dogs
[14] = Compound was evaluated for its renal clearance after intravenous administration (100 mg) to Beagle dogs

Row | AUC [7] [ng·h/mL] | CL renal [8] [mL/min] | dose excreted [9] [%] | Activity [10] [%] | SMILES | Initial mean arterial pressure (Rattus norvegicus [1]) [mmHg] | Max reduction in mean arterial pressure (Rattus norvegicus [2]) [mmHg] | Initial mean arterial pressure (Rattus norvegicus [3]) [mmHg] | Max reduction in mean arterial pressure (Rattus norvegicus [4]) [mmHg] | Max reduction in mean arterial pressure (Rattus norvegicus [5]) [mmHg] | Initial mean arterial pressure (Rattus norvegicus [6]) [mmHg] | AUC [11] [ng·h/mL] | Max reduction in mean arterial pressure (Rattus norvegicus [12]) [mmHg] | Activity [13] [%] | Renal clearance [14] [mL/min]
1 |  |  |  |  | CC(OC(=O)C(C)(C)C)OC(=O)C(C)(N)Cc1ccc(O)c(O)c1.Cl (stereo not given) | 181 | 60 | 179 | 23 | 83 | 181 |  |  |  | 
2 | 61700 | 29.2 | 53.2 | 94.2 | Cc1oc(=O)oc1COC(=O)C(C)(N)Cc1ccc(O)c(O)c1 (stereo not given) | 180 | 38 | 164 | 29 | 52 | 172 |  |  |  | 
3 | 37400 | 29.3 | 31.4 | 55.7 | CC(N)(Cc1ccc(O)c(O)c1)C(=O)OCc1oc(=O)oc1C(C)(C)C (stereo not given) | 182 | 45 | 185 | 24 | 93 | 172 |  |  |  | 
4 | 58300 | 31.9 | 54.2 | 92.1 | C[C@](N)(Cc1ccc(O)c(O)c1)C(=O)O [METHYLDOPA] |  |  |  |  |  | 174 | 32600 | 37 | 57.7 | 31.8
